Where two headings read alike, the source gives them in different places.
How the values were obtained:
[1] = 37°C, 100 mM sodium phosphate, pH 7.4; cited from earlier work
[2] = cited from earlier work
[3] = cited from earlier work; remark: listed apart in the source
[4] = Imidazole binding to ferric cytoglobin by UV-Vis difference spectroscopy; design: species or system human; details: read-out: Imidazole KD; ferric protein
How it was run: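 Ferric globin (5–15 μM) was titrated with imidazole stocks (1–100 mM) to about 100–15000 μM final. Buffer was 100 mM sodium phosphate, pH 7.4, at 25 °C. UV-Vis difference spectra were taken, and the max–min absorbance difference was plotted against ligand. KD came from a 1:1 quadratic binding fit. At least triplicate, with ≥2 protein batches; mean ± SD.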

B1: Cytoglobin Wild-type: wild-type (WT) human Cygb protein, His-tagged, recombinantly expressed (protein, UniProt Q8WWM9 1-190, looked up)
Cytoglobin: MEKVPGEMEIERRERSEELSEAERKAVQAMWARLYANCEDVGVAILVRFFVNFPSAKQYFSQFKHMEDPLEMERSPQLRKHACRVMGALNTVVENLHDPDKVSSVLALVGKAHALKHKVEPVYFKILSGVILEVVAEEFASDFPPETQRAWAKLRGLIYSHVTAAYKEVGWVQQVPNATTPPATLPSSGP
modifications: His-tag
Autoxidation rate [1]: 0.270 ± 0.020^a min^−1
Nitrite reductase reaction rate constant ([2]; 37°C, 100 mM sodium phosphate, pH 7.4): 1.14 ± 0.07^e M^−1s^−1
Nitrite reduction rate ([2]; in the presence of the intramolecular disulfide bond): 32.3 M⁻¹ s⁻¹
Binding to lipids ([3]; Cygb with the reduced thiols): little or no binding
Kd ([3]; read-out: KD for lipids such as oleic acid and cardiolipin): ~1 µM
Kd [4]: ~1000 µM

Reference: article PMC9283305 (Nitric oxide : biology and chemistry, 2022)
